The nature of series [1]: Glucuronidation kinetics of NBIF in HIM. Particulars: glucuronide formation from NBIF, UDPGA-supplemented HIM. Type of series: in vitro ADME, human. In outline:
(§1)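 Incubation in 50 mM Tris-HCl (pH 7.4) with 4.0 mM MgCl2, 22 μg/mL alamethicin, 4.4 mM saccharolactone and 3.5 mM UDPGA. Enzyme source is recombinant UGT or pooled liver or intestinal microsomes, as the line states. Test compound 0.16–80 μM, 1 h. Ice-cold acetonitrile stop, centrifugation, UHPLC/Q-TOF-MS semi-quantification of glucuronides. Minus-UDPGA control. Triplicate. Michaelis-Menten or substrate-inhibition model chosen by Eadie-Hofstee plot; CLint = Vmax/Km.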

A short description of series [2]: Glucuronidation kinetics of NBIF in HLM. Type of series: in vitro ADME, human. The procedure, abridged: as §1
The target of the next series is T1, UGT1A7 (Homo sapiens, UniProt Q9HAW7).
T1 sequence (Q9HAW7 26-530): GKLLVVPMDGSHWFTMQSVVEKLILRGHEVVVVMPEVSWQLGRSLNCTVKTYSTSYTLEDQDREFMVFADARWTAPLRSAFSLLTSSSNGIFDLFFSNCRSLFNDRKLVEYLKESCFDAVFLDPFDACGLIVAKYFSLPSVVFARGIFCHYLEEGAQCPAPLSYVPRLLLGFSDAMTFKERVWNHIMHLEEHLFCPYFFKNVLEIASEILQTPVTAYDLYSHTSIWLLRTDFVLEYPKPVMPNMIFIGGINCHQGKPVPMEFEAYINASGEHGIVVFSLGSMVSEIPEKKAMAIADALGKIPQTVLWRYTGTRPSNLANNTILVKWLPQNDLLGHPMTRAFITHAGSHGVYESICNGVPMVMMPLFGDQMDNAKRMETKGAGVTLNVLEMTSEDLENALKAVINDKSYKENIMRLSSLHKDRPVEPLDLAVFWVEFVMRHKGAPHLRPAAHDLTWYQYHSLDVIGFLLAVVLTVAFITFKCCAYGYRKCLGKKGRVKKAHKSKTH
In words: Glucuronidation kinetics of NBIF by recombinant UGT1A7. It is filed as in vitro ADME. Particulars: glucuronide formation from NBIF. The procedure, abridged:
as §1

A short description of series [3]: Glucuronidation kinetics of NBIF in MkLM. It is filed as in vitro ADME, monkeys. Particulars: glucuronide formation from NBIF, UDPGA-supplemented MkLM. The procedure, abridged:
as §1

The target of the next series is T2, UGT1A1 (Homo sapiens, UniProt P22309).
T2 sequence (P22309 26-533): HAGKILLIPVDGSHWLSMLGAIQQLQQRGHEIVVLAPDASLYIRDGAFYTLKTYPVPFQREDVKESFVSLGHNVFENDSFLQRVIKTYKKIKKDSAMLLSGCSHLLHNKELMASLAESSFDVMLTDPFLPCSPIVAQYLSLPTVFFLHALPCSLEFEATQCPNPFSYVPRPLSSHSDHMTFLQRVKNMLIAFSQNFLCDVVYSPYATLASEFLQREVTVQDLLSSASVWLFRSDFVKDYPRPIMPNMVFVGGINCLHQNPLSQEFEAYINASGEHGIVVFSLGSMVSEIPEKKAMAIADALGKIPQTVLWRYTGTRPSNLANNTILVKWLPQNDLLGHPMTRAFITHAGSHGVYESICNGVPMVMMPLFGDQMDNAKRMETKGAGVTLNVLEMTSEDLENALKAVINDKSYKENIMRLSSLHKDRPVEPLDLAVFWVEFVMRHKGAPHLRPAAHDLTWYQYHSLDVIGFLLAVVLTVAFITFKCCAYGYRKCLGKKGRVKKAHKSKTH
The experiment in a line: Glucuronidation kinetics of NBIF by recombinant UGT1A1. Particulars: glucuronide formation from NBIF. It is filed as in vitro ADME. The procedure, abridged: as §1

A further series addresses T3, UGT1A9 (Homo sapiens, UniProt O60656).
T3 sequence (O60656 26-530): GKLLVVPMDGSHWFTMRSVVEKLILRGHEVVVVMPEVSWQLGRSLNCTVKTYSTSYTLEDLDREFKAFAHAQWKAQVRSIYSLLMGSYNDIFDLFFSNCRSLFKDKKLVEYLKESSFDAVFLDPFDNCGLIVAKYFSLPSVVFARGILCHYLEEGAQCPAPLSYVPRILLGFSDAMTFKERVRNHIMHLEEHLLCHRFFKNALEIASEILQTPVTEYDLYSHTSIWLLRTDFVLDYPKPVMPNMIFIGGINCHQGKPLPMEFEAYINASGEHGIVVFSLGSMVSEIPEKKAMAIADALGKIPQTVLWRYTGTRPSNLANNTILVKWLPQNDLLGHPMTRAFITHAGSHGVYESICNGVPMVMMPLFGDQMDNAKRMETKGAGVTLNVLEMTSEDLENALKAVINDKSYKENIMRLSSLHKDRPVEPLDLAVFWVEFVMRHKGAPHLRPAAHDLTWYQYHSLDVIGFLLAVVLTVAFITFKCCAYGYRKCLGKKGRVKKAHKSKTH
The experiment in a line: Glucuronidation kinetics of NBIF by recombinant UGT1A9. Type of series: in vitro ADME. Particulars: for Vmax: glucuronide formation from NBIF, recombinant UGT1A9. The procedure, abridged:
as §1

The nature of series [4]: Glucuronidation kinetics of NBIF in RLM. Particulars: glucuronide formation from NBIF, UDPGA-supplemented RLM. Type of series: in vitro ADME, rats. In outline:
as §1

Series [5] in a line: Glucuronidation kinetics of NBIF in DLM. It is filed as in vitro ADME, dogs. Particulars: glucuronide formation from NBIF, UDPGA-supplemented DLM. In outline:
as §1

The nature of series [6]: Glucuronidation kinetics of NBIF in RaLM. It is filed as in vitro ADME, rabbits. Particulars: glucuronide formation from NBIF, UDPGA-supplemented RaLM. The procedure, abridged: as §1
A further series has as its target T4, UGT1A8 (Homo sapiens, UniProt Q9HAW9).
T4 sequence (Q9HAW9 26-530): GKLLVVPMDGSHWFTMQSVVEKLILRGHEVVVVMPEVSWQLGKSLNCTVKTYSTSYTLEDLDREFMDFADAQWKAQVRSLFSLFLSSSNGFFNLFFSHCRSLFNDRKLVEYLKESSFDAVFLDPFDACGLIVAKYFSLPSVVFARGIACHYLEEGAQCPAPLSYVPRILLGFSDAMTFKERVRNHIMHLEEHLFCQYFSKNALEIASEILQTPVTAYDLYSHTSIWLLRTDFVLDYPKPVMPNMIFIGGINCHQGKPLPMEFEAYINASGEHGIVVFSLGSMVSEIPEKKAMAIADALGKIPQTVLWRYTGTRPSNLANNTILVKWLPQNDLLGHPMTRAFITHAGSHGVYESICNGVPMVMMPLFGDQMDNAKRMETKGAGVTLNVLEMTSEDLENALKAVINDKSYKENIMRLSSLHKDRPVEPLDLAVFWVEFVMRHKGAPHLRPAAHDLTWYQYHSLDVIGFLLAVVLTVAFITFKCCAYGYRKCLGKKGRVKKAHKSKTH
In words: Glucuronidation kinetics of NBIF by recombinant UGT1A8. Type of series: in vitro ADME. Particulars: glucuronide formation from NBIF. The procedure, abridged:
as §1

The nature of series [7]: Glucuronidation kinetics of NBIF in MLM. It is filed as in vitro ADME, mice. Particulars: glucuronide formation from NBIF, UDPGA-supplemented MLM. The procedure, abridged:
as §1

For series [8] the following is noted: glucuronidation; cited from earlier work.
Series [9] deals with human monoamine oxidase-B. Particulars: cited from earlier work.
The next series relates to platelet aggregation. Particulars: inhibition of platelet aggregation; cited from earlier work.
For the next series, the target named is human carboxylesterase 2. Particulars: cited from earlier work.
The nature of series [10]: Species difference analysis of NBIF metabolism. Type of series: in vitro ADME. Particulars: CLint, HLM versus animal liver microsomes. The procedure, abridged: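 CLint values (Vmax/Km from model fits) for oxidation and glucuronidation come from pooled human liver microsomes and from monkey, rat, mouse, dog and rabbit liver microsomes. Each was incubated with test compound at 0.16–80 μM, using NADPH-supplemented oxidation or UDPGA/alamethicin glucuronidation conditions. Metabolites were measured by UHPLC/Q-TOF-MS in triplicate.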
On the technique in general: Liver microsomes are vesicles of endoplasmic reticulum, rich in cytochrome P450 enzymes.

Series [11] deals with UDP-glucuronosyltransferase 1A1 (UGT1A1). Particulars: inhibitory effect on UGT1A1; cited from earlier work.
Another series has as its target α-glucosidase. Particulars: α-glucosidase inhibitory activities; cited from earlier work.
Series [12] has as its target human monoamine oxidase-A. Particulars: cited from earlier work.
The conditions of series [13]: inhibitory effect on HLM; cited from earlier work.
For series [14] the following is noted: glucuronidation; cited from earlier work. This is another data set of the same source.
Where [15] appears, read: glucuronide formation from NBIF, UDPGA-supplemented HLM.

The values that follow come from publication PMC7396963 (Journal of pharmaceutical and biomedical analysis, 2018).

Each structure is given as a SMILES string. Where two headings read alike, the source gives them in different places.

For the compound `CC(C)=CCc1cc(-c2coc3cc(O)ccc3c2=O)ccc1O[C@@H]1O[C@H](C(=O)O)[C@@H](O)[C@H](O)[C@H]1O` [G2, NBIF-4′-O-glucuronide], the inhibition constant Ki in [1] came to 33.32 ± 7.95 µM; at UGT1A7, 154.5 ± 44.85 µM; on UGT1A1 it was 401.2 ± 135.7 µM; in [4], 9.09 ± 1.82 µM; in series [7], 31.68 ± 9.16 µM. The Vmax in [1] is reported as 8655.0 ± 1021.0 pmol/min/mg; in series [2] (setting [15]), 919.1 ± 20.23 pmol/min/mg; at UGT1A7 it was 135.3 ± 4.36 pmol/min/mg; in series [3], 7072.0 ± 228.4 pmol/min/mg; on UGT1A1 it was 48.33 ± 1.59 pmol/min/mg; at UGT1A9, 805.9 ± 17.46 pmol/min/mg. For the same compound, the Vmax is 826.6 ± 99.48 pmol/min/mg in series [4]; 3363.0 ± 85.47 pmol/min/mg in series [5]; 3411.0 ± 155.5 pmol/min/mg in [6]; 147.0 ± 6.84 pmol/min/mg on UGT1A8; 3878.0 ± 563.1 pmol/min/mg in [7].

`CC(C)=CCc1cc(-c2coc3cc(O[C@@H]4O[C@H](C(=O)O)[C@@H](O)[C@H](O)[C@H]4O)ccc3c2=O)ccc1O` [G1, NBIF-7-O-glucuronide]: the Vmax in series [1] came to 409.3 ± 18.9 pmol/min/mg; in series [2] (setting [15]), 1788.0 ± 203.6 pmol/min/mg; on UGT1A7 it was 11.93 ± 0.55 pmol/min/mg; in series [3], 4129.0 ± 182.8 pmol/min/mg; at UGT1A1, 912.4 ± 49.36 pmol/min/mg; on UGT1A9, 70.01 ± 1.37 pmol/min/mg. The Vmax stood at 2490.0 ± 249.5 pmol/min/mg in series [4]; 1807.0 ± 48.14 pmol/min/mg in series [5]; 3006.0 ± 103.8 pmol/min/mg in series [6]; 419.1 ± 18.69 pmol/min/mg on UGT1A8; 3589.0 ± 432.9 pmol/min/mg in series [7]. Moreover, the Ki in [2] (setting [15]) was found to be 48.45 ± 13.86 µM; at UGT1A7, 61.82 ± 13.5 µM; on UGT1A1 it was 291.1 ± 100.1 µM; in series [4], 24.73 ± 4.75 µM; in series [7], 38.19 ± 10.18 µM.

Take `COc1ccc(-c2oc3c(CC=C(C)C)c(O)cc(O)c3c(=O)c2O)cc1` [icaritin]: in series [8], the CLint values result is listed as “more than 270 μL/min/mg”.

In the case of `CC(C)=CCc1cc(-c2coc3cc(O)ccc3c2=O)ccc1O` [NBIF, Neobavaisoflavone], the IC50 in [9] is 77.3 µM; in the series with platelet aggregation, 2.5 µM; on human carboxylesterase 2, 6.39 µM; in [11] it was 2.42 µM; at α-glucosidase, 27.7 µM; in series [12], 66.5 µM. In addition, the IC50 in series [13] is 2.25 µM. Also, the microsomal CLint in [2] (human, human liver microsomes (HLM) and HIM, pH 7.4) is 60 to 949 µL/min/mg; at UGT1A9 (human, recombinant UGT1A9, pH 7.4), 1070 µL/min/mg. Also, the “species differences in glucuronidation” value in series [10] is recorded as “approximately 2.3 fold”. In series [10], the “species differences in the phase I metabolism” value was “approximately 16.1 fold”.

Consider `COc1ccc(-c2oc3c(CCC(C)(C)O)c(O)cc(O)c3c(=O)c2O)cc1` [wushanicaritin], for which the CLint values in series [14] was over 160 µL/min/mg.

One may read the Ki as a measure of affinity in units of concentration, obtained from inhibition or displacement. In general, Vmax refers to the top rate of the reaction or transport when substrate is in excess. The IC50 is the point on the concentration scale where inhibition reaches its midpoint. The microsomal CLint is the rate of metabolic loss divided by the concentration.
